Test results published in ChEMBL document CHEMBL4251593, “Nontoxic combretafuranone analogues with high in vitro antibacterial activity” (Eur J Med Chem, 2018).
Calls of active or inactive are those of the source.

How the values were obtained:
HepG2 [1] = test: Induction of apoptosis in human HepG2 cells assessed as caspase 3/7 activity after 24 hrs by caspase-glo luminescent assay; format: cell-based; details: HepG2, 24 h
Method in brief: (§1)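 Cells were seeded at 500 per well in their growth media and exposed to 12 concentrations from 40 µM to 1 nM, delivered from DMSO, in triplicate. After 24 h, caspase-3/7 activity was read by Caspase-Glo luminescence. Data were normalized and ED50 was fitted by variable-slope nonlinear regression.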

TERT-RPE1 [2] = test: Induction of apoptosis in human RPE1 cells assessed as caspase 3/7 activity after 24 hrs by caspase-glo luminescent assay; format: cell-based; details: RPE-1, 24 h; method in brief: as §1
Klebsiella pneumoniae [3] = test: Antibacterial activity against Klebsiella pneumoniae HK14368/08 clinical isolate after 48 hrs by microdilution assay; format: functional; details: HK14368/08, 48 h
Klebsiella pneumoniae [4] = test: Antibacterial activity against Klebsiella pneumoniae HK11750/08 clinical isolate after 24 hrs by microdilution assay; format: functional; details: HK11750/08, 24 h
Candida albicans [5] = test: Antifungal activity against Candida albicans ATCC 44859 up to 1 mM after 24 to 48 hrs by microdilution assay; format: functional, organism-based
Method in brief: (§2)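 Fungal microdilution following modified CLSI M27-A3/M38-A2, in RPMI 1640 with L-glutamine and 0.165 M MOPS at pH 7.0, with DMSO no more than 2% final. Compounds were 2-fold serially diluted from 2000 to 0.488 µmol/l. The inoculum was 5×10^3 cfu/ml. Incubation was at 35 °C, read visually at 24/48 h (T. mentagrophytes at 72/120 h). MIC was IC80 for yeasts and IC50 for filamentous fungi, determined twice in duplicate.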

Staphylococcus aureus [6] = test: Antibacterial activity against methicillin-resistant Staphylococcus aureus HK5996/08 clinical isolate after 48 hrs by microdilution assay; format: functional; details: HK5996/08, 48 h
Enterococcus sp. [7] = test: Antibacterial activity against Enterococcus sp. HK14365/08 clinical isolate after 24 hrs by microdilution assay; format: functional; details: HK14365/08, 24 h
K562 [8] = test: Cytotoxicity against human K562 cells assessed as reduction in cell viability after 48 hrs by ATPlite-based luminescent assay; details: K562, 48 h
Method in brief: (§3)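 Cells were grown […] with 10% FBS, glutamax, NEAA and pen/strep at 37 °C, 5% CO2. Media were DMEM for RPE-1, HepG2 and BJ (BJ plus 10 ng/ml bFGF), F-12K for PC3, and IMDM for K562/HL-60. Cells were seeded at 500 per well and dosed from DMSO at 12 concentrations, 40 µM to 1 nM, in triplicate. After 48 h, intracellular ATP was read by luminescence. ED50 was obtained by variable-slope nonlinear regression.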

Escherichia coli [9] = test: Antibacterial activity against Escherichia coli ATCC 8739 after 48 hrs by microdilution assay; format: functional; details: ATCC 8739, 48 h
Method in brief: (§4)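 Broth microdilution in Mueller-Hinton medium buffered to pH 7.4 (±0.2), with DMSO as diluent at no more than 2% final. Compounds were tested as 2-fold serial dilutions from 2000 to 0.488 µmol/l. The inoculum was 0.5 McFarland (1.5×10^8 cfu/ml). Plates were held at 37 °C and read visually at 24 and 48 h. MIC was taken as 95% growth inhibition versus control, determined twice in duplicate.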

Pichia kudriavzevii [10] = test: Antifungal activity against Candida krusei E28 clinical isolate up to 1 mM after 24 to 48 hrs by microdilution assay; format: functional, organism-based; method in brief: as §2
Pseudomonas aeruginosa [11] = test: Antibacterial activity against Pseudomonas aeruginosa ATCC 9027 after 48 hrs by microdilution assay; format: functional; details: ATCC 9027, 48 h; method in brief: as §4
Candida albicans [12] = test: Antifungal activity against Candida albicans ATCC 90028 up to 1 mM after 24 to 48 hrs by microdilution assay; format: functional, organism-based; method in brief: as §2
Staphylococcus aureus [13] = test: Antibacterial activity against Staphylococcus aureus ATCC 6538 after 48 hrs by microdilution assay; format: functional; details: ATCC 6538, 48 h
HL-60 [14] = test: Cytotoxicity against human HL60 cells assessed as reduction in cell viability after 48 hrs by ATPlite-based luminescent assay; details: HL-60, 48 h; method in brief: as §3
BJ = test: Cytotoxicity against human BJ cells assessed as reduction in cell viability after 48 hrs by ATPlite-based luminescent assay; method in brief: as §3
PC-3 [15] = test: Cytotoxicity against human PC3 cells assessed as reduction in cell viability after 48 hrs by ATPlite-based luminescent assay; details: PC-3, 48 h; method in brief: as §3
[16] = tested on: Staphylococcus epidermidis; test: Antibacterial activity against Staphylococcus epidermidis HK6966/08 clinical isolate after 24 hrs by microdilution assay; format: functional; details: HK6966/08, 24 h
HL-60 [17] = test: Induction of apoptosis in human HL60 cells assessed as caspase 3/7 activity after 24 hrs by caspase-glo luminescent assay; format: cell-based; details: HL-60, 24 h; method in brief: as §1
Candida parapsilosis = test: Antifungal activity against Candida parapsilosis ATCC 22019 up to 1 mM after 24 to 48 hrs by microdilution assay; format: functional, organism-based; method in brief: as §2
Staphylococcus aureus [18] = test: Antibacterial activity against Staphylococcus aureus ATCC 6538 after 24 hrs by microdilution assay; format: functional; details: ATCC 6538, 24 h
TERT-RPE1 [19] = test: Cytotoxicity against human RPE1 cells assessed as reduction in cell viability after 48 hrs by ATPlite-based luminescent assay; details: RPE-1, 48 h; method in brief: as §3
Aspergillus fumigatus = test: Antifungal activity against Aspergillus fumigatus 231 up to 1 mM after 24 to 48 hrs by microdilution assay; format: functional, organism-based; method in brief: as §2
[20] = tested on: Trichophyton mentagrophytes; test: Antifungal activity against Trichophyton mentagrophytes 445 up to 1 mM after 72 to 120 hrs by microdilution assay; format: functional, organism-based; method in brief: as §2
Nakaseomyces glabratus = test: Antifungal activity against Candida glabrata 20/I clinical isolate up to 1 mM after 24 to 48 hrs by microdilution assay; format: functional, organism-based; method in brief: as §2
Klebsiella pneumoniae [21] = test: Antibacterial activity against Klebsiella pneumoniae HK14368/08 clinical isolate after 24 hrs by microdilution assay; format: functional; details: HK14368/08, 24 h
Staphylococcus aureus [22] = test: Antibacterial activity against methicillin-resistant Staphylococcus aureus HK5996/08 clinical isolate after 24 hrs by microdilution assay; format: functional; details: HK5996/08, 24 h
PC-3 [23] = test: Induction of apoptosis in human PC3 cells assessed as caspase 3/7 activity after 24 hrs by caspase-glo luminescent assay; format: cell-based; details: PC-3, 24 h; method in brief: as §1
Lichtheimia corymbifera = test: Antifungal activity against Absidia corymbifera 272 up to 1 mM after 24 to 48 hrs by microdilution assay; format: functional, organism-based; method in brief: as §2
Pichia kudriavzevii [24] = test: Antifungal activity against Candida krusei ATCC 6258 up to 1 mM after 24 to 48 hrs by microdilution assay; format: functional, organism-based; method in brief: as §2
Enterococcus sp. [25] = test: Antibacterial activity against Enterococcus sp. HK14365/08 clinical isolate after 48 hrs by microdilution assay; format: functional; details: HK14365/08, 48 h
Pseudomonas aeruginosa [26] = test: Antibacterial activity against Pseudomonas aeruginosa ATCC 9027 after 24 hrs by microdilution assay; format: functional; details: ATCC 9027, 24 h; method in brief: as §4
HepG2 [27] = test: Cytotoxicity against human HepG2 cells assessed as reduction in cell viability after 48 hrs by ATPlite-based luminescent assay; details: HepG2, 48 h; method in brief: as §3
Trichosporon asahii = test: Antifungal activity against Trichosporon asahii 1188 clinical isolate up to 1 mM after 24 to 48 hrs by microdilution assay; format: functional, organism-based; method in brief: as §2
MCF7 = test: Cytotoxicity against human MCF7 cells assessed as reduction in cell viability after 48 hrs by ATPlite-based luminescent assay; details: MCF7, 48 h
Klebsiella pneumoniae [28] = test: Antibacterial activity against Klebsiella pneumoniae HK11750/08 clinical isolate after 48 hrs by microdilution assay; format: functional; details: HK11750/08, 48 h
K562 [29] = test: Induction of apoptosis in human K562 cells assessed as caspase 3/7 activity after 24 hrs by caspase-glo luminescent assay; format: cell-based; details: K562, 24 h; method in brief: as §1
Escherichia coli [30] = test: Antibacterial activity against Escherichia coli ATCC 8739 after 24 hrs by microdilution assay; format: functional; details: ATCC 8739, 24 h; method in brief: as §4
Clavispora lusitaniae = test: Antifungal activity against Candida lusitaniae 2446/I clinical isolate up to 1 mM after 24 to 48 hrs by microdilution assay; format: functional, organism-based; method in brief: as §2
Candida tropicalis = test: Antifungal activity against Candida tropicalis 156 clinical isolate up to 1 mM after 24 to 48 hrs by microdilution assay; format: functional, organism-based; method in brief: as §2
[31] = tested on: Staphylococcus epidermidis; test: Antibacterial activity against Staphylococcus epidermidis HK6966/08 clinical isolate after 48 hrs by microdilution assay; format: functional; details: HK6966/08, 48 h

COc1ccc(C2=C(c3cccc(Cl)c3Cl)C(=O)OC2(CO)CO)cc1
> 40 µM: IC50 (HepG2 [1]) | IC50 (TERT-RPE1 [2]) | IC50 (K562 [8]) | IC50 (HL-60 [14]) | IC50 (BJ) | IC50 (PC-3 [15]) | IC50 (HL-60 [17]) | IC50 (TERT-RPE1 [19]) | IC50 (PC-3 [23]) | IC50 (HepG2 [27]) | IC50 (MCF7) | IC50 (K562 [29])
500 µM: MIC95 (Enterococcus sp. [7])
250 µM: MIC95 [16] | MIC95 [31]
> 500 µM: MIC95 (Klebsiella pneumoniae [3]) | MIC95 (Klebsiella pneumoniae [4]) | MIC95 (Escherichia coli [9]) | MIC95 (Pseudomonas aeruginosa [11]) | MIC95 (Klebsiella pneumoniae [21]) | MIC95 (Enterococcus sp. [25]) | MIC95 (Pseudomonas aeruginosa [26]) | MIC95 (Klebsiella pneumoniae [28]) | MIC95 (Escherichia coli [30])
7.81 µM: MIC95 (Staphylococcus aureus [18])
125 µM: MIC95 (Staphylococcus aureus [6])
15.6 µM: MIC95 (Staphylococcus aureus [13])
62.5 µM: MIC95 (Staphylococcus aureus [22])
inactive: Activity (Candida albicans [5]) | Activity (Pichia kudriavzevii [10]) | Activity (Candida albicans [12]) | Activity (Candida parapsilosis) | Activity (Aspergillus fumigatus) | Activity [20] | Activity (Nakaseomyces glabratus) | Activity (Lichtheimia corymbifera) | Activity (Pichia kudriavzevii [24]) | Activity (Trichosporon asahii) | Activity (Clavispora lusitaniae) | Activity (Candida tropicalis)
